# In ChEMBL document CHEMBL4513216, “Probing the Open Global Health Chemical Diversity Library for Multistage-Active Starting Points for Next-Generation Antimalarials” (ACS Infect Dis, 2020):
# Experiment: Toxicity liver stage against HepG2, at 10uM
# Type: cell-based
# Design: test concentration 10 uM, cell line HepG2-A16-CD81EGFP
# Details: human, HepG2-A16-CD81EGFP cells; read-out: INHIBITION
# Outline: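 Uninfected HepG2-A16-CD81EGFP cells, 3 × 10^3 per well, 1536-well, plated on prespotted compound at 10 μM final, parasite-free screening media added to match infected plates; puromycin 10 μM positive, DMSO 0.5% negative; run in parallel with 48 h PbLuc assay at 37 °C, 5% CO2; viability by CellTiter-Glo luminescence, normalized to controls.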
row,Structure (SMILES),cytotoxicity at 10 µM
1,O=C(c1ccc[nH]1)N1CCCn2c(CN3CCCCC3)nnc2C1,-106%
2,COC[C@]12COC[C@H]1CN(C(=O)C1CC(F)(F)C1)C2,5.83%
3,CCCc1c(C(=O)N2CCN(c3nccc(OC)n3)CC2)cnn1C,17.2%
4,OCCOc1ccccc1CN1CCCC(O)(CO)C1 (centres undefined),-38.7%
5,COc1ccc(C2CCCN2Cc2cnn(C)c2)cc1 (centres undefined),7.53%
6,CC(=O)N1CCCN(C(=O)NCCCNS(C)(=O)=O)CC1,-10.3%
7,COc1ccc(OC)c(C(=O)Nc2cccnc2-n2cncn2)c1,-17%
8,CCCNC(=O)CNc1cc(C(=O)N2CCSCC2)ccc1C,-5.91%
9,Cc1cc(C)n(C2CN(CC(=O)N(C)Cc3ccco3)C2)n1,-4.42%
10,COC(=O)Nc1ccc(CNc2cncc(-n3cccn3)n2)cc1,-5.78%
11,CC(=O)N1CCC2(CCN(S(=O)(=O)c3ccccc3)CC2)C1,-2.83%
12,O=C1N(Cc2ccncc2)CCC12CCCN(c1ncc(F)cn1)C2 (centres undefined),-7.38%
13,O=C(c1ccccn1)N1CCCC(c2ncncc2-c2ccncc2)C1 (centres undefined),-0.0141%
14,Cc1nn2c(NCC(N)=O)cc(-c3ccccc3)nc2c1C,-10.5%
15,O=C(C1CCS(=O)(=O)C1)N1CCN(c2cnccn2)CC1 (centres undefined),-6.66%
16,CCc1cc(C(F)(F)F)c2c(C3CCCN(C(=O)COC)C3)noc2n1 (centres undefined),-17.6%
17,COCCCC1(CO)CCCN(Cc2nccs2)C1 (centres undefined),2.43%
18,COc1c(C(N)=O)cn(C)c1-c1nc2cc(NC(C)=O)ccc2n1C,-46.5%
19,Cn1cc(CC2CCN(C(=O)NCc3cn4ccsc4n3)C2)cn1 (centres undefined),-5.57%
20,Cc1noc(C)c1CN1CCCC1c1c(C)nn(C)c1Cl (centres undefined),-2%
21,O=C(CN1CC(c2nc(-c3ccco3)no2)C1)NCCc1ccccc1,-9.54%

row,Structure (SMILES),cytotoxicity at 10 µM
1,CCN1CCOC(CNCc2ccc(OCc3ccccn3)cc2)C1 (centres undefined),-7.83%
2,COCCC(=O)N1CCCC1c1nccc(C)n1 (centres undefined),-19.2%
3,CCc1cnc(CN2CCOC(c3nc(C)n[nH]3)C2)o1 (centres undefined),-4.83%
4,COc1ccc2c(c1)CC(NC(=O)NCc1cccs1)CO2 (centres undefined),7.52%
5,CCc1nccn1C1CCCN(C(=O)c2ccc3[nH]cnc3c2)C1 (centres undefined),-7.66%
6,O=C(c1n[nH]c2c1CCN(Cc1nccs1)C2)N1CCCC1,-10.7%
7,CCNc1ncc(C(=O)NCc2ccc3nsnc3c2)cn1,2.34%
8,CCC(O)Cn1nc(-c2ccc(C(=O)O)cc2)cc1-c1cccc(F)c1 (centres undefined),8.17%
9,Cc1cnc(C(NC(=O)NCc2nc(C3CC3)no2)C2CC2)s1 (centres undefined),4.34%
10,COc1ccc(CC(=O)N2CCc3nnc(N(C)C)cc3C2)cc1F,-9.5%
11,Cc1cc2[nH]c(CN3CCCCC3c3cccc(F)c3)cc(=O)n2n1 (centres undefined),1.29%
12,COc1ccccc1OCc1cc(C(=O)N2CCC(NC(C)=O)C2)n[nH]1 (centres undefined),-4.26%
13,CSCCC1c2nc[nH]c2CCN1Cc1ccnc2ccccc12 (centres undefined),13.2%
14,Cc1cc(C(=O)N2CCN(CC(O)Cn3cccn3)CC2)c(C)o1 (centres undefined),-4.76%
15,O=C(CO)N1CCC(c2ccnc(Nc3cc(C(F)(F)F)ccn3)n2)C1 (centres undefined),18%
16,Cc1[nH]c2ccccc2c1CCNc1ncnc2c1CCNCC2,-37.5%
17,CN(C)c1ncc(CNC(=O)Nc2ccccc2F)n1C,-46.9%
18,Cc1ccc(-n2ncc(C(=O)NC3CCCCC3)c2N)cc1,-50.6%
19,CNCC1CCC(c2cc(CN(C)C(=O)c3cnccn3)n(C)n2)CC1 (centres undefined),-5.1%
20,CC(C)c1ncc2c(n1)CN(Cc1cccc(C#N)c1)CC2,-9.03%
21,COC(=O)CCN(C)C(=O)c1csc(Cc2ccccc2F)n1,9.38%

row,Structure (SMILES),cytotoxicity at 10 µM
1,Cc1ccccc1CNC(=O)N1C[C@@H]2C[C@H](C(=O)N(C)C)[C@H](C1)O2,5.44%
2,O=C(CCOc1cccc(F)c1)N1CCCC(n2cncn2)C1 (centres undefined),-0.192%
3,CCN(CC)c1ncc(Cl)c(C(=O)NC2CCc3nccn3C2)n1 (centres undefined),-49.5%
4,O=C(C1CCC1)N1CCC2(CCNCC2)C1,-3.39%
5,CC(C)C(=O)N1CCC(c2nc3c([nH]2)CCCNC3=O)CC1,1.74%
6,Nc1cc(CCC2CN(Cc3ccc4c(c3)OCCO4)CCO2)ccn1 (centres undefined),15.8%
7,COc1ccc(N2CCN(C(=O)COc3nccc(C)n3)CC2)cc1,-6.16%
8,CSc1[nH]nc(NC(=O)c2ccccc2)c1C#N,-9.59%
9,CN(C)c1nc(NCCc2ccccn2)ncc1F,-4.84%
10,O=C1NCC(CN2CCc3onc(-c4ccc(C(F)(F)F)cc4)c3C2)O1 (centres undefined),2.02%
11,COc1ncc(NCc2ccsc2)cc1C(N)=O,1.25%
12,Cc1cc(C)c2nc(CN3CCC(C#N)CC3)cc(O)c2c1,6.27%
13,Cc1cnn(CC2CCCCN2C(=O)c2ccc3[nH]c(=O)[nH]c3c2)c1 (centres undefined),5.8%
14,Cc1cnn(C2CCCN(C(=O)Cc3ccc(-n4cccn4)cc3)C2)c1 (centres undefined),2.55%
15,CC(C)(C)c1oc(C(N)=O)cc1CN1CCCCC(N)C1 (centres undefined),5.94%
16,CN1CCN(CC2CC2)C(=O)C12CCN(C(=O)c1cnccn1)CC2,7.95%
17,CC(C)N1CCOCC2(CCCN(C(=O)c3cn(C)cn3)C2)C1 (centres undefined),1.88%
18,Cc1cc(O)cc(C2CCCN2C(=O)c2ccncc2)n1 (centres undefined),8.16%
19,Cn1ncc2c(=O)[nH]c(CN3CCc4sccc4C3)nc21,-19%
20,Fc1cccc(Cl)c1Cn1ncnc1CSCCN1CCCC1,-0.454%
21,Cc1ccc(Cl)c(CN2CCC(c3nccn3C(C)C)CC2)c1F,4.8%

row,Structure (SMILES),cytotoxicity at 10 µM
1,COCc1ccccc1C(=O)N(C)Cc1ncc(C)c(OC)c1C,-7.55%
2,COc1ccc(Br)c(C(=O)NCCNc2ccc(C(F)(F)F)cn2)c1,12.7%
3,Cc1ccc(C(=O)N2CCC3(CC2)CC(NC(=O)C(C)C)CO3)cc1 (centres undefined),-1.89%
4,COc1ccc(N2CCN(Cc3nc(CSC)no3)C(C)C2=O)cc1 (centres undefined),3.28%
5,O=C(c1nc(-c2ccc3cc[nH]c3c2)no1)N1CCCC1,-3.29%
6,CC1CC2(CCN(C(=O)c3c[nH]cn3)CC2)c2ccccc21 (centres undefined),2.44%
7,CN(c1ncnc2c1CCC2)C1CCCN(c2cccnn2)C1 (centres undefined),1.72%
8,CCn1c(C)nnc1CN(C)C1CCN(CCS(=O)(=O)CC)C1 (centres undefined),-1.17%
9,CC(C)(C)c1ncc(C(=O)NCCNC(=O)c2cccs2)s1,-1.56%
10,CN1CCN(C(=O)NC2CC2)Cc2cccnc21,-2.96%
11,Nc1nc2nc(C3CCCN(C(=O)c4cncs4)C3)ccc2s1 (centres undefined),-19.1%
12,Cc1ccc(CN2CCC3(CC2)OC(C(=O)N(C)C)c2ccccc23)o1 (centres undefined),4.34%
13,COc1ccc(C2CCN(C(=O)c3ncccc3OC(C)C)C2)cc1 (centres undefined),-6.45%
14,COCCN(C)C(=O)c1ccc(OC)cc1O,-3.19%
15,CCC1COCCN1C(=O)CNC(=O)c1ccoc1C (centres undefined),-7.51%
16,CCC(NC(=O)Nc1cc(F)c(OC)c(F)c1)c1noc(C)n1 (centres undefined),-0.177%
17,COCC(=O)NCCCn1ncc2c(C)cccc21,7.55%
18,Cc1nnc(NC(=O)NC(C)C(=O)NC2CCCC2)s1 (centres undefined),-0.334%
19,COCc1ncc(CN(Cc2ccco2)C(C)C(C)C)cn1 (centres undefined),-0.0832%
20,Nc1nnc(CCCNc2ncnc3c2CCN(C(=O)C2CC2)C3)s1,-3.94%
21,CN1CCN(C(=O)NCCNc2ncccn2)Cc2ccccc21,-4.47%
